Molecules are shown by their SMILES.

Here are results for 25 compounds from ChEMBL document CHEMBL3272208, “(Vinylaryloxy)acetic acids. A new class of diuretic agents. 3. ((2-Nitro-1-alkenyl)aryloxy)acetic acids” (1976).

Experiment [1] deals with Canis familiaris. Kind of experiment: Diuretic activity in mongrel dog assessed as sodium level in excreted urine at 5 mg/kg, iv measured […] after dosage (reference value: 1 to 91 uequiv/min). It counts as functional, Canis lupus familiaris. Summed up: (§1)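 Compounds were given iv to dogs as Na salts in H2O. […] The baseline is the mean of two 15-min periods before dosing. The response is the mean of two consecutive 15-min periods of maximal Na+ excretion, usually 15–45 min post-dose. Na+, K+ and Cl- are in μequiv/min and urine volume in ml/min, reported as control/drug.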

The subject of experiment [2] is Canis familiaris. Kind of experiment: Diuretic activity in mongrel dog assessed as potassium level in excreted urine at 5 mg/kg, iv measured between 15 to 45 mins after dosage (reference value: 12 to 70 uequiv/min). It counts as functional, Canis lupus familiaris. A digest of the protocol: as §1
Experiment [3] relates to Canis familiaris. Description: Diuretic activity in mongrel dog assessed as chloride level in excreted urine at 5 mg/kg, iv measured between 15 to 45 mins after dosage (reference value: 1 to 65 uequiv/min). It counts as functional, Canis lupus familiaris. Summed up: as §1
The subject of experiment [4] is Canis familiaris. Description: Diuretic activity in mongrel dog assessed as volume of excreted urine at 5 mg/kg, iv measured between 15 to 45 mins after dosage (reference value: 1 to 5 ml/min). It counts as functional, Canis lupus familiaris. A digest of the protocol:
as §1

The subject of experiment [5] is Canis familiaris. Description: Diuretic activity in mongrel dog assessed as sodium level in excreted urine at 1 mg/kg, iv measured […] after dosage (reference value: 3 to 95 uequiv/min). In kind it is functional, Canis lupus familiaris. Summed up:
(§2)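 Compounds were given iv to dogs as Na salts in H2O. The baseline is the mean of two 15-min periods before dosing. The response is the mean of two consecutive 15-min periods of maximal Na+ excretion, usually 15–45 min post-dose. Na+, K+ and Cl- are in μequiv/min and urine volume in ml/min, reported as control/drug.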

Experiment [6] concerns Canis familiaris. Kind of experiment: Diuretic activity in mongrel dog assessed as potassium level in excreted urine at 1 mg/kg, iv measured between 15 to 45 mins after dosage (reference value: 6 to 47 uequiv/min). It counts as functional, Canis lupus familiaris. Summed up: as §1
The test system of experiment [7] is Canis familiaris. Description: Diuretic activity in mongrel dog assessed as chloride level in excreted urine at 1 mg/kg, iv measured between 15 to 45 mins after dosage (reference value: 1 to 70 uequiv/min). In kind it is functional, Canis lupus familiaris. A digest of the protocol: as §2
Experiment [8] concerns Canis familiaris. Description: Diuretic activity in mongrel dog assessed as volume of excreted urine at 1 mg/kg, iv measured between 15 to 45 mins after dosage (reference value: 1 to 4 ml/min). In kind it is functional, Canis lupus familiaris. A digest of the protocol:
as §1

Experiment [9] has as its system Canis familiaris. Kind of experiment: Diuretic activity in mongrel dog assessed as sodium level in excreted urine at 10 mg/kg, iv measured […] after dosage (reference value: 5 to 66 uequiv/min). In kind it is functional, Canis lupus familiaris. Summed up:
as §1

In experiment [10] the test system is Canis familiaris. Kind of experiment: Diuretic activity in mongrel dog assessed as potassium level in excreted urine at 10 mg/kg, iv measured between 15 to 45 mins after dosage (reference value: 7 to 63 uequiv/min). In kind it is functional, Canis lupus familiaris. A digest of the protocol:
as §1

The test system of experiment [11] is Canis familiaris. Description: Diuretic activity in mongrel dog assessed as chloride level in excreted urine at 10 mg/kg, iv measured between 15 to 45 mins after dosage (reference value: 3 to 64 uequiv/min). It counts as functional, Canis lupus familiaris. Summed up: as §2
Experiment [12] deals with Canis familiaris. Description: Diuretic activity in mongrel dog assessed as volume of excreted urine at 10 mg/kg, iv measured between 15 to 45 mins after dosage (reference value: 1 to 4 ml/min). It counts as functional, Canis lupus familiaris. A digest of the protocol:
as §1

Experiment [13] concerns Canis familiaris. Kind of experiment: Diuretic activity in mongrel dog assessed as sodium level in excreted urine at 1 mg/kg, po measured for 6 hrs (reference value: 2 mequivalents). It counts as functional, Canis lupus familiaris.
Experiment [14] has as its system Canis familiaris. Description: Diuretic activity in mongrel dog assessed as potassium level in excreted urine at 1 mg/kg, po measured for 6 hrs (reference value: 1 mequivalents). In kind it is functional, Canis lupus familiaris.
Experiment [15] relates to Canis familiaris. Kind of experiment: Diuretic activity in mongrel dog assessed as chloride level in excreted urine at 1 mg/kg, po measured for 6 hrs (reference value: 2 mequivalents). It counts as functional, Canis lupus familiaris.
Experiment [16] deals with Canis familiaris. Kind of experiment: Diuretic activity in mongrel dog assessed as volume of excreted urine at 1 mg/kg, po measured for 6 hrs (RVb = 180 ml).

Regarding `CC/C(=C\c1ccc(OCCCC(=O)O)c(Cl)c1Cl)[N+](=O)[O-]`, the Activity came out at 62 uEq/min with Canis familiaris [1], 29 uEq/min with Canis familiaris [2], 28 uEq/min with Canis familiaris [3] and 3 mL/min with Canis familiaris [4].

Turning to `CC(=O)/C=C/c1ccc(OCC(=O)O)c(Cl)c1Cl`, the Activity was determined as 911 uEq/min with Canis familiaris [1], 76 uEq/min with Canis familiaris [2], 1080 µequiv/min with Canis familiaris [3] and 8 mL/min in the experiment with Canis familiaris [4].

Turning to `C/C(=C\c1ccc(OCC(=O)O)c(Cl)c1)[N+](=O)[O-]`, the Activity in the experiment with Canis familiaris [5] stood at 734 uEq/min; with Canis familiaris [6], 142 uEq/min; in the experiment with Canis familiaris [7], 766 uEq/min; in the experiment on Canis familiaris [8], 8 mL/min.

On to `C/C(=C\c1cc(Cl)ccc1OCC(=O)O)[N+](=O)[O-]`, for which the Activity with Canis familiaris [5] came to 22 uEq/min; in the experiment with Canis familiaris [6], 17 uEq/min; in the experiment with Canis familiaris [7], 7 uEq/min; with Canis familiaris [8], 2 mL/min.

For the compound `C/C(=C\c1ccc(C(=O)O)cc1Cl)[N+](=O)[O-]`, the Activity came to 364 uEq/min with Canis familiaris [9], 45 uEq/min in the experiment on Canis familiaris [10], 335 uEq/min with Canis familiaris [11] and 7 mL/min in the experiment on Canis familiaris [12].

For the compound `CCCCC/C(=C\c1ccc(OCC(=O)O)c(Cl)c1Cl)[N+](=O)[O-]`, the Activity in the experiment with Canis familiaris [5] amounted to 179 uEq/min; in the experiment with Canis familiaris [6], 56 uEq/min; in the experiment on Canis familiaris [7], 269 uEq/min; in the experiment on Canis familiaris [8], 3 mL/min; with Canis familiaris [13] it was 10 milliequivalent; with Canis familiaris [14], 3 milliequivalent. Moreover, the Activity in the experiment on Canis familiaris [15] came to 9 milliequivalent; in the experiment with Canis familiaris [16], 413 mL.

On to `CC/C(=C\c1ccc(OCC(=O)O)c(Cl)c1Cl)[N+](=O)[O-]`, for which the Activity turned out to be 1174 uEq/min in the experiment with Canis familiaris [5]; 89 uEq/min in the experiment on Canis familiaris [6]; 1295 uEq/min in the experiment on Canis familiaris [7]; 10 mL/min in the experiment on Canis familiaris [8]; 26 milliequivalent in the experiment with Canis familiaris [13]; 5 milliequivalent in the experiment on Canis familiaris [14]. Besides, the values for the Activity in the experiment on Canis familiaris [15] and in the experiment on Canis familiaris [16] were 28 milliequivalent and 465 mL, respectively.

In the case of `CC/C(=C\c1ccc(OCC(=O)O)cc1Cl)[N+](=O)[O-]`, the Activity came to 1398 uEq/min in the experiment with Canis familiaris [5], 101 uEq/min in the experiment with Canis familiaris [6], 1431 uEq/min in the experiment on Canis familiaris [7] and 13 mL/min with Canis familiaris [8].

On to `O=C(O)COc1c(Cl)cc(Cl)cc1/C=C/[N+](=O)[O-]`, for which the Activity in the experiment with Canis familiaris [1] was 33 uEq/min; in the experiment on Canis familiaris [2] it was 33 uEq/min; with Canis familiaris [3] it was 3 uEq/min; in the experiment with Canis familiaris [4], 2 mL/min.

As for `C/C(=C\c1ccc(OCC(=O)O)c2ccccc12)[N+](=O)[O-]`, the Activity with Canis familiaris [5] stood at 1612 uEq/min; in the experiment on Canis familiaris [6], 128 uEq/min; in the experiment with Canis familiaris [7], 1659 uEq/min; in the experiment with Canis familiaris [8], 15 mL/min; in the experiment with Canis familiaris [13] it was 33 milliequivalent; with Canis familiaris [14] it was 7 milliequivalent. Further, the values for the Activity with Canis familiaris [15] and in the experiment with Canis familiaris [16] were 39 milliequivalent and 538 mL, respectively.

`CC/C(=C\c1ccc(C(=O)O)cc1Cl)[N+](=O)[O-]`: the Activity came out at 182 uEq/min with Canis familiaris [9], 63 uEq/min in the experiment on Canis familiaris [10], 146 uEq/min in the experiment with Canis familiaris [11] and 3 mL/min with Canis familiaris [12].

As for `CC/C(=C\c1ccc(OCC(=O)O)c(Cl)c1)[N+](=O)[O-]`, the Activity with Canis familiaris [5] was 1618 uEq/min; with Canis familiaris [6] it was 131 uEq/min; in the experiment with Canis familiaris [7] it was 1727 uEq/min; in the experiment with Canis familiaris [8], 15 mL/min.

Consider `CC/C(=C\c1cc(Cl)cc(Cl)c1OCC(=O)O)[N+](=O)[O-]`, for which the Activity with Canis familiaris [9] was found to be 71 uEq/min; in the experiment on Canis familiaris [10], 29 uEq/min; with Canis familiaris [11] it was 6 uEq/min; in the experiment with Canis familiaris [12], 3 mL/min.

On to `O=C(O)COc1ccc(/C=C/[N+](=O)[O-])cc1Cl`, for which the Activity in the experiment with Canis familiaris [9] is 201 uEq/min; in the experiment on Canis familiaris [10], 65 uEq/min; with Canis familiaris [11], 146 uEq/min; with Canis familiaris [12], 3 mL/min.

With `C/C(=C\c1ccc(OCC(=O)O)cc1Cl)[N+](=O)[O-]`, the Activity with Canis familiaris [5] was 683 uEq/min; in the experiment with Canis familiaris [6], 92 uEq/min; with Canis familiaris [7] it was 765 uEq/min; in the experiment on Canis familiaris [8] it was 7 mL/min; with Canis familiaris [13] it was 16 milliequivalent; in the experiment with Canis familiaris [14], 5 milliequivalent. For the same compound, the Activity in the experiment with Canis familiaris [15] was 22 milliequivalent; in the experiment on Canis familiaris [16], 402 mL.

As for `CC/C(=C\c1cccc(OCC(=O)O)c1)[N+](=O)[O-]`, the Activity came out at 452 uEq/min in the experiment on Canis familiaris [9], 76 uEq/min in the experiment on Canis familiaris [10], 639 uEq/min in the experiment on Canis familiaris [11] and 7 mL/min with Canis familiaris [12].

As for `CC/C(=C\c1ccc(OCC(=O)O)c2ccccc12)[N+](=O)[O-]`, the Activity in the experiment with Canis familiaris [5] came to 1848 uEq/min; in the experiment with Canis familiaris [6], 179 uEq/min; in the experiment with Canis familiaris [7], 2036 uEq/min; in the experiment on Canis familiaris [8], 13 mL/min.

Turning to `CC/C(=C\c1ccc(OC(C)C(=O)O)c(Cl)c1Cl)[N+](=O)[O-]` (stereo unspecified), the Activity came out at 490 uEq/min with Canis familiaris [5], 67 uEq/min in the experiment with Canis familiaris [6], 528 uEq/min in the experiment on Canis familiaris [7] and 7 mL/min in the experiment on Canis familiaris [8].

`CCCC/C(=C\c1ccc(OCC(=O)O)c(Cl)c1Cl)[N+](=O)[O-]`: the Activity turned out to be 322 uEq/min with Canis familiaris [5], 78 uEq/min with Canis familiaris [6], 364 uEq/min with Canis familiaris [7] and 4 mL/min in the experiment with Canis familiaris [8].

Turning to `CC/C(=C\c1ccc(OCC(=O)O)c(C)c1C)[N+](=O)[O-]`, the Activity is 1583 uEq/min in the experiment with Canis familiaris [5], 118 uEq/min in the experiment on Canis familiaris [6], 1650 uEq/min in the experiment on Canis familiaris [7] and 13 mL/min in the experiment with Canis familiaris [8].

With `O=C(O)COc1ccc(/C=C/[N+](=O)[O-])c(Cl)c1Cl`, the Activity in the experiment on Canis familiaris [5] was found to be 132 uEq/min; in the experiment on Canis familiaris [6] it was 7 uEq/min; in the experiment with Canis familiaris [7], 47 uEq/min; in the experiment on Canis familiaris [8], 4 mL/min.

`C/C(=C\c1ccc(OC(C)C(=O)O)c(Cl)c1Cl)[N+](=O)[O-]` (stereo unspecified): the Activity is 1191 uEq/min in the experiment on Canis familiaris [1], 74 uEq/min with Canis familiaris [2], 1228 uEq/min in the experiment with Canis familiaris [3] and 9 mL/min in the experiment on Canis familiaris [4].

Regarding `O=C(O)COc1ccc(/C=C/[N+](=O)[O-])cc1`, the Activity with Canis familiaris [1] was found to be 80 uEq/min; in the experiment on Canis familiaris [2], 35 uEq/min; in the experiment on Canis familiaris [3], 5 uEq/min; in the experiment with Canis familiaris [4] it was 2 mL/min.

Consider `CC/C(=C\c1cc(Cl)ccc1OCC(=O)O)[N+](=O)[O-]`, for which the Activity in the experiment with Canis familiaris [1] was found to be 117 uEq/min; in the experiment on Canis familiaris [2], 48 uEq/min; with Canis familiaris [3], 75 uEq/min; in the experiment with Canis familiaris [4], 4 mL/min.

`C/C(=C\c1cc(Cl)cc(Cl)c1OCC(=O)O)[N+](=O)[O-]`: the Activity in the experiment on Canis familiaris [1] came to 80 uEq/min; with Canis familiaris [2] it was 25 uEq/min; in the experiment on Canis familiaris [3], 41 uEq/min; with Canis familiaris [4], 3 mL/min.
